ChEMBL document CHEMBL4837218, “Synthesis and in vitro antitumour activity of 4(R)-methyl-3-O-phosphonomethyl-α-l-threose nucleosides” (Eur J Med Chem, 2021)
Calls of active or inactive are those of the source. The calls are words filed in the database; no cut-off is given here.

Assays:
MDA-MB-231 [1] = assay: Induction of apoptosis in human MDA-MB-231 cells assessed as increase in cleaved PARP protein expression at 9 uM measured after 48 hrs in presence of cdc25c inhibitor, NSC663284 by western blot analysis; type: functional, cell-based
Outline: (§1)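 Four arms per cell line: untreated, test compound, 0.3 µM NSC663284 alone, and combination. Proteins harvested after 48 h and resolved by SDS-PAGE on 5–15% gels, transferred to nitrocellulose. Blocked 2 h in milk/PBS-Tween, primary antibodies overnight at 4 °C, biotin-conjugated secondary. Read on X-ray film with densitometry.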

MCF7 [2] = assay: Induction of apoptosis in human MCF7 cells assessed as increase in cleaved PARP protein expression at 4 uM measured after 48 hrs in presence of cdc25c inhibitor, NSC663284 by western blot analysis; type: functional, cell-based; outline: as §1
MCF7 [3] = assay: Induction of G2/M phase cell cycle arrest in human MCF7 cells assessed as decrease in p-cdc2 protein expression at 1 to 4 uM measured after 48 hrs by western blot analysis; type: functional, cell-based; conditions: dose 1-4 µM
Outline: (§2)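 Cells exposed to graded concentrations for 48 h, then proteins extracted. Run on SDS-PAGE (5–15% gels) and transferred to nitrocellulose. Blocked 2 h in 5% nonfat milk in PBS/0.1% Tween 20, primary antibody overnight at 4 °C, biotin-conjugated secondary 1 h. Visualized on X-ray film with densitometric quantitation; three independent experiments.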

MDA-MB-231 [4] = assay: Induction of mitochondrial membrane potential loss in human MDA-MB-231 cells assessed as green fluorescence intensity at 6 uM measured after 48 hrs by JC1 staining-based flow cytometry analysis (reference value: 0.8 %); type: functional
MDA-MB-231 [5] = assay: Inhibition of PI3K/AKT signalling pathway in human MDA-MB-231 cells assessed as downregulation of 85ap-PI3K expression at 3 to 9 uM measured after 48 hrs by Western blot analysis; type: cell-based; conditions: dose 3-9 µM
Outline: (§3)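 After 48 h exposure to compound at several concentrations, cells collected and proteins extracted. SDS-PAGE on 5–15% gels, transfer to nitrocellulose, blocking 2 h in 5% nonfat milk in PBS/0.1% Tween 20, primary antibodies overnight at 4 °C, biotin-conjugated secondary 1 h. Detection on X-ray film; band densitometry.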

MDA-MB-231 [6] = assay: Induction of mitochondrial membrane potential loss in human MDA-MB-231 cells assessed as red fluorescence intensity at 6 uM measured after 48 hrs by JC1 staining-based flow cytometry analysis (reference value: 99.2 %); type: functional
MDA-MB-231 [7] = assay: Induction of mitochondrial membrane potential loss in human MDA-MB-231 cells assessed as red fluorescence intensity at 9 uM measured after 48 hrs by JC1 staining-based flow cytometry analysis (reference value: 99.2 %); type: functional
MCF7 [8] = assay: Induction of apoptosis in human MCF7 cells assessed as increase in cleaved caspase 7 protein expression at 1 to 4 uM measured after 48 hrs by western blot analysis; type: functional, cell-based; conditions: dose 1-4 µM
Outline: (§4)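 MCF-7 and MDA-MB-231 breast cancer cells treated 48 h with a concentration series, then lysed for protein. SDS-PAGE on 5–15% gels, transfer to nitrocellulose. Blocked 2 h in 5% nonfat milk/PBS-0.1% Tween 20, primary antibodies overnight at 4 °C, biotin-conjugated secondary 1 h. X-ray film detection with densitometric quantification.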

MCF7 [9] = assay: Induction of apoptosis in human MCF7 cells assessed as reduction in Mcl-1 protein expression at 1 to 4 uM measured after 48 hrs by western blot analysis; type: functional, cell-based; conditions: dose 1-4 µM; outline: as §4
MCF7 [10] = assay: Induction of apoptosis in human MCF7 cells assessed as increase in cleaved caspase 9 protein expression at 1 to 4 uM measured after 48 hrs by western blot analysis; type: functional, cell-based; conditions: dose 1-4 µM; outline: as §4
MDA-MB-231 [11] = assay: Induction of mitochondrial membrane potential loss in human MDA-MB-231 cells assessed as green fluorescence intensity at 3 uM measured after 48 hrs by JC1 staining-based flow cytometry analysis (reference value: 0.8 %); type: functional
MDA-MB-231 [12] = assay: Cell cycle arrest in human MDA-MB-231 cells assessed as accumulation at G1 phase at 6 uM measured after 48 hrs by propidium iodide staining based flow cytometry (reference value: 46.28 %); type: functional
MCF7 [13] = assay: Inhibition of PI3K/AKT signalling pathway in human MCF7 cells assessed as downregulation of AKT phosphorylation at Ser473 residue at 1 to 4 uM measured after 48 hrs by Western blot analysis; type: cell-based; conditions: dose 1-4 µM; outline: as §3
MCF7 [14] = assay: Induction of mitochondrial membrane potential loss in human MCF7 cells assessed as red fluorescence intensity at 4 uM measured after 48 hrs by JC1 staining-based flow cytometry analysis (reference value: 91.9%); type: functional
MDA-MB-231 [15] = assay: Induction of apoptosis in human MDA-MB-231 cells assessed as early apoptotic cells at 6 uM measured after 48 hrs by Annexin V-FITC/propidium iodide staining based flow cytometric analysis (reference value: 1%); type: functional
MDA-MB-231 [16] = assay: Cell cycle arrest in human MDA-MB-231 cells assessed as accumulation at S phase at 3 uM measured after 48 hrs by propidium iodide staining based flow cytometry (reference value: 35.54 %); type: functional
MCF7 [17] = assay: Induction of DNA damage in human MCF7 cells assessed as increase in Chk1 protein expression at 1 to 4 uM measured after 48 hrs by western blot analysis; type: functional, cell-based; conditions: dose 1-4 µM; outline: as §2
MCF7 [18] = assay: Induction of mitochondrial membrane potential loss in human MCF7 cells assessed as green fluorescence intensity at 2 uM measured after 48 hrs by JC1 staining-based flow cytometry analysis (reference value: 8.1 %); type: functional
MDA-MB-231 [19] = assay: Induction of G2/M phase cell cycle arrest in human MDA-MB-231 cells assessed as downregulation of p-cdc2 protein expression at 9 uM measured after 48 hrs in presence of cdc25c inhibitor, NSC663284 by western blot analysis; type: functional, cell-based
MCF7 [20] = assay: Induction of apoptosis in human MCF7 cells assessed as increase in cleaved caspase 3 protein expression at 1 to 4 uM measured after 48 hrs by western blot analysis; type: functional, cell-based; conditions: dose 1-4 µM; outline: as §4
MCF7 [21] = assay: Cell cycle arrest in human MCF7 cells assessed as accumulation at G1 phase at 1 uM measured after 48 hrs by propidium iodide staining based flow cytometry (reference value: 70.09 %); type: functional
MCF7 [22] = assay: Induction of G2/M phase cell cycle arrest in human MCF7 cells assessed as upregulation of p-cdc25c at ser216 residue protein expression at 4 uM measured after 48 hrs by western blot analysis; type: functional, cell-based; outline: as §2
MCF7 [23] = assay: Induction of G2/M phase cell cycle arrest in human MCF7 cells assessed as upregulation of cdc25c protein expression at 4 uM measured after 48 hrs in presence of cdc25c inhibitor, NSC663284 by western blot analysis; type: functional, cell-based
Outline: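 Four groups (untreated, test compound, 0.3 NSC663284, combination) treated 48 h before protein extraction. Lysates resolved by SDS-PAGE (5–15%) and blotted to nitrocellulose. Blocked 2 h in 5% milk/PBS-0.1% Tween 20, primary antibody overnight at 4 °C, biotinylated secondary 1 h. Detected on X-ray film and quantified by densitometry.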

MCF7 [24] = assay: Induction of DNA damage in human MCF7 cells assessed as increase in Chk2 protein expression at 1 to 4 uM measured after 48 hrs by western blot analysis; type: functional, cell-based; conditions: dose 1-4 µM; outline: as §2
MCF7 [25] = assay: Induction of apoptosis in human MCF7 cells assessed as early apoptotic cells at 2 uM measured after 48 hrs by Annexin V-FITC/propidium iodide staining based flow cytometric analysis (reference value: 3 %); type: functional

C[C@H]1O[C@@H](n2cnc3c(N)nc(F)nc32)[C@H](O)[C@H]1OCP(=O)([O-])[O-].[Na+].[Na+]
Activity (MDA-MB-231 [1]): inactive
Activity (MCF7 [2]): inactive
Activity (MCF7 [3]): Active
Activity (MDA-MB-231 [4]): 36.2%
inhibition (MDA-MB-231 [5]): Active
Activity (MDA-MB-231 [6]): 63.8%
Activity (MDA-MB-231 [7]): 37%
Activity (MCF7 [8]): Active
Activity (MCF7 [9]): Active
Activity (MCF7 [10]): Active
Activity (MDA-MB-231 [11]): 1.4%
Activity (MDA-MB-231 [12]): 37.3%
inhibition (MCF7 [13]): Active
Activity (MCF7 [14]): 41.9%
Activity (MDA-MB-231 [15]): 19.1%
Activity (MDA-MB-231 [16]): 34.82%
Activity (MCF7 [17]): Active
Activity (MCF7 [18]): 32.8%
Activity (MDA-MB-231 [19]): inactive
Activity (MCF7 [20]): Active
Activity (MCF7 [21]): 63.54%
Activity (MCF7 [22]): Active
Activity (MCF7 [23]): inactive
Activity (MCF7 [24]): Active
Activity (MCF7 [25]): 46.3%
